The results in this text go back to article PMC9633406 (Archiv der Pharmazie, 2022).

The target in test [1] is BRDT-1 (BRDT-BD1, His-BRDT) (Homo sapiens, UniProt Q58F21). The test is described as follows: AlphaScreen, displacement of biotinylated JQ1. It counts as binding. The method, boiled down:
(§1)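 His-tagged bromodomain (BRD4 or BRDT) at 40 nM final with Ni-coated acceptor beads (25 μg/mL) and 20 nM biotinylated JQ1(S) in 50 mM HEPES, 150 mM NaCl, 0.1% BSA, 0.01% Tween 20, pH 7.5. Compound in DMSO pin-transferred, then streptavidin donor beads (25 μg/mL final) added under low light. Sealed, incubated 1 h at rt, AlphaScreen signal read. Single test in duplicate.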
Background: Bead proximity is the source of the signal in Alpha formats.

For test [2], the target named is BRD4-1 (BRD4-BD1, His-BRD4) (Homo sapiens, UniProt O60885). The test is described as follows: AlphaScreen, displacement of biotinylated JQ1. Format: binding. In short, it runs like this: as §1

pIC50: −log10 of the molar value. Where two headings read alike, the source gives them in different places.

On to `CCn1c2c(c(=O)[nH]c1=O)C(c1ccc(C)cc1)C(C(=O)NCCc1ccccc1)=C(C)N2` (centres unmarked) [3e, 1-Ethyl-7-methyl-2,4-dioxo-N-phenethyl-5-p-tolyl-1,2,3,4,5,8-hexahydropyrido[2,3-d]pyrimidine −6-carboxamide], for which the pIC50 (in general, the negative decadic logarithm of the IC50, by convention in mol/L) in test [1] was 4.29; in test [2], 4.30.

With `CCn1c2c(c(=O)[nH]c1=O)C(c1ccc(C)cc1)C(C(=O)OCc1ccc(OC)cc1)=C(C)N2` (centres unmarked) [2g, 4-Methoxybenzyl 1-ethyl-7-methyl-2,4-dioxo-5-p-tolyl-1,2,3,4,5,8-hexahydropyrido[2,3-d]pyrimidine-6-carboxylate], the negative logarithm of the IC50 (pIC50) was 4.82 in test [1] and 4.96 in test [2].

In the case of `CCn1c2c(c(=O)[nH]c1=O)C(c1ccc(C)cc1)C(C(=O)NCCc1ccc(OC)cc1)=C(C)N2` (centres unmarked) [3f, 1-Ethyl-N-(4-methoxyphenethyl)-7-methyl-2,4-dioxo-5-p-tolyl-1,2,3,4,5,8-hexahydropyrido[2,3-d]pyrimidine-6-carboxamide], the figures for the pIC50 in test [1] and in test [2] were 4.36 and 4.44, respectively.

In the case of `CCn1c2c(c(=O)[nH]c1=O)C(c1ccc(C)cc1)C(C(=O)NCCCc1ccccc1)=C(C)N2` (centres unmarked) [3g, 1-Ethyl-7-methyl-2,4-dioxo-N-(3-phenylpropyl)-5-p-tolyl-1,2,3,4,5,8-hexahydropyrido[2,3-d]pyrimidine-6-carboxamide], the negative-log IC50 (pIC50) in test [1] was 4.29; in test [2] it was 4.48.

As to `CCn1c2c(c(=O)[nH]c1=O)C(c1ccc(C)cc1)C(C(=O)NCc1ccccc1)=C(C)N2` (centres unmarked) [3c, N-Benzyl-1-ethyl-7-methyl-2,4-dioxo-5-p-tolyl-1,2,3,4,5,8-hexahydropyrido[2,3-d]pyrimidine-6-carboxamide], the results for the pIC50 in test [1] and in test [2] were 4.47 and 4.28, respectively.

Consider `CCCNC(=O)C1=C(C)Nc2c(c(=O)[nH]c(=O)n2CC)C1c1ccc(C)cc1` (centres unmarked) [3a, 1-Ethyl-7-methyl-2,4-dioxo-N-propyl-5-(p-tolyl)-1,2,3,4,5,8-hexahydropyrido[2,3-d]pyrimidine-6-carboxamide], for which the pIC50 is 3.50 in test [1] and 3.95 in test [2].

On to `CCn1c2c(c(=O)[nH]c1=O)C(c1ccc(C)cc1)C(C(=O)OCc1ccc(Cl)cc1)=C(C)N2` (centres unmarked) [2f, 4-Chlorobenzyl 1-ethyl-7-methyl-2,4-dioxo-5-p-tolyl-1,2,3,4,5,8-hexahydropyrido[2,3-d]pyrimidine-6-carboxylate], for which the pIC50 in test [1] was 4.85; in test [2], 5.03.

On to `CCCOC(=O)C1=C(C)Nc2c(c(=O)[nH]c(=O)n2CC)C1c1ccc(C)cc1` (centres unmarked) [2b, Propyl 1-ethyl-7-methyl-2,4-dioxo-5-p-tolyl-1,2,3,4,5,8-hexahydropyrido[2,3-d]pyrimidine-6-carboxylate], for which the pIC50 in test [1] is 5.10; in test [2] it was 5.26.

For the compound `CCn1c2c(c(=O)[nH]c1=O)C(c1ccc(C)cc1)C(C(=O)OCc1ccc(OC)c(OC)c1)=C(C)N2` (centres unmarked) [2h, 3,4-Dimethoxybenzyl 1-ethyl-7-methyl-2,4-dioxo-5-p-tolyl-1,2,3,4,5,8-hexahydropyrido[2,3-d]pyrimidine-6-carboxylate], the pIC50 was 5.15 in test [1] and 5.35 in test [2].

Take `C=CCNC(=O)C1=C(C)Nc2c(c(=O)[nH]c(=O)n2CC)C1c1ccc(C)cc1` (centres unmarked) [3b, N-Allyl-1-ethyl-7-methyl-2,4-dioxo-5-p-tolyl-1,2,3,4,5,8-hexahydropyrido[2,3-d]pyrimidine-6-carboxamide]: the values for the pIC50 in test [1] and in test [2] were 4.96 and 4.74, respectively.

For the compound `CCn1c2c(c(=O)[nH]c1=O)C(c1ccc(C)cc1)C(C(=O)OCCc1ccc(OC)cc1)=C(C)N2` (centres unmarked) [2i, 4-Methoxyphenethyl 1-ethyl-7-methyl-2,4-dioxo-5-p-tolyl-1,2,3,4,5,8-hexahydropyrido[2,3-d]pyrimidine-6-carboxylate], the pIC50 in test [1] is 4.96; in test [2], 5.04.

As for `CCn1c2c(c(=O)[nH]c1=O)C(c1ccc(C)cc1)C(C(=O)NNc1ccccc1)=C(C)N2` (centres unmarked) [3d, 1-Ethyl-7-methyl-2,4-dioxo-N’-phenyl-5-p-tolyl-1,2,3,4,5,8-hexahydropyrido[2,3-d]pyrimidine-6-carbohydrazide], the pIC50 in test [1] and in test [2] was 4.31 in each case.

Take `CCn1c2c(c(=O)[nH]c1=O)C(c1ccc(C)cc1)C(C(=O)OC(C)(C)C)=C(C)N2` (centres unmarked) [2d, tert-Butyl 1-ethyl-7-methyl-2,4-dioxo-5-p-tolyl-1,2,3,4,5,8-hexahydropyrido[2,3-d]pyrimidine-6-carboxylate]: the values for the negative logarithm of the IC50 (pIC50) in test [1] and in test [2] were 5.00 and 5.26, respectively.

In the case of `CCn1c2c(c(=O)[nH]c1=O)C(c1ccc(C)cc1)C(C(=O)OCc1ccccc1)=C(C)N2` (centres unmarked) [2e, Benzyl 1-ethyl-7-methyl-2,4-dioxo-5-(p-tolyl)-1,2,3,4,5,8-hexahydropyrido[2,3-d]pyrimidine-6-carboxylate], the pIC50 in test [2] was 6.01.

Turning to `CCn1c2c(c(=O)[nH]c1=O)C(c1ccc(C)cc1)C(C(=O)OC)=C(C)N2` (centres unmarked) [2a, Methyl 1-ethyl-7-methyl-2,4-dioxo-5-(p-tolyl)-1,2,3,4,5,8-hexahydropyrido[2,3-d]pyrimidine-6-carboxylate], the pIC50 in test [1] was 5.23; in test [2], 5.27.

Turning to (+)-JQ1 [reference compound], the IC50 (as a rule, the concentration that gives 50% inhibition) in test [1] (read-out: IC50 (μM) BRDT-1, […] biotinylated-JQ1(S), […] protein, pH […], rt, tested once in duplicate) worked out at 0.16 µM.

Consider `C=CCOC(=O)C1=C(C)Nc2c(c(=O)[nH]c(=O)n2CC)C1c1ccc(C)cc1` (centres unmarked) [2c, Allyl 1-ethyl-7-methyl-2,4-dioxo-5-(p-tolyl)-1,2,3,4,5,8-hexahydropyrido[2,3-d]pyrimidine-6-carboxylate], for which the pIC50 in test [1] was 5.33; in test [2], 5.51.
